The source of these data is ChEMBL document CHEMBL4334439, “Discovery, Optimization, and Target Identification of Novel Potent Broad-Spectrum Antiviral Inhibitors” (J Med Chem, 2019).

Active and inactive are the calls of the source. The calls are words filed in the database; no cut-off is given here.

Data set [1] is described as follows: Selectivity index, ratio of CC50 for African green monkey Vero cells to EC50 for SFTSV infected in African green monkey Vero cells. It is filed as toxicity. Particulars: read-out: Ratio CC50/EC50. The procedure, abridged: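 Vero cells infected with SFTSV at MOI 0.01; virus titre measured 4 days after infection. The cytotoxicity arm used 1×10^4 cells/well with 48 h of serially diluted compound, then a WST-1 absorbance read (OD450/OD630) for CC50. SI is CC50/EC50.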

The nature of data set [2]: Selectivity index, ratio of CC50 for human RD cells to EC50 for EV71(FY)-Luc infected in human RD cells. In kind it is toxicity, cell-based. Particulars: read-out: Ratio CC50/EC50. Put shortly: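 RD cells seeded at 1×10^4/well and cultured overnight, then infected with EV71(FY)-Luc at MOI 1 and treated with compound straight away. EC50 is the 50% drop in luminescence or RNA. CC50 comes from a 48 h serial-dilution exposure at 1×10^4 cells/well, read by WST-1 (OD450/OD630).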

The subject of data set [3] is Hepatitis C virus. Put plainly: Antiviral activity against EGFP-fused HCV JFH-1 harboring K78E/E2-G451R/NS3-M260K/NS5A-T462I mutation infected in human Huh7.5.1 cells assessed as combination index after 2 days in presence of ribavirin by qRT-PCR analysis. It is filed as functional, Hepacivirus hominis. The procedure, abridged: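 In HCVcc-infected Huh7.5.1 cells (1×10^4/well, overnight, 37 °C), compound was given at various concentrations alone or with the named approved antiviral. After 2 days HCV RNA was quantified by qRT-PCR to derive the combination index.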

For data set [4], the system named is Influenza A virus. The experiment in a line: Antiviral activity against Gaussia tagged Influenza A virus (A/Puerto Rico/8/34(H1N1)) infected in MDCK cells assessed as inhibition of H1N1 replication measured at 24 hrs post infection by luciferase reporter gene assay. In kind it is functional, organism-based. The note with it: A/Puerto Rico/8/1934(H1N1). The procedure, abridged:
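MDCK cells at 1×10^5/well, cultured overnight, were infected with A/PR/8/34(H1N1)-Gaussia luciferase at MOI 0.1. Compound (0.05–20 µM) was added immediately. Luminescence or qRT-PCR was read at 24 hpi; EC50 is 50% reduction.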

The nature of data set [5]: Cytotoxicity against HEK293T cells infected with HIV pseudotyped virions assessed as decrease in cell viability after 48 hrs by WST1 assay. In kind it is cell-based, HEK-293T. The note with it: human. Put shortly:
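Cells seeded at 1 × 10^4 per well and cultured overnight at 37 °C, then incubated 48 h with serially diluted compounds. Viability read with WST-1 reagent as absorbance at OD450/OD630.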

In data set [6] the test system is Human immunodeficiency virus. Put plainly: Antiviral activity against HIV pseudotyped virions infected in human HEK293T cells cotransfected with envelope deficient pNL4-3.luc.R-E- plasmid and VSVG plasmid assessed as inhibition of HIV replication preincubated for 15 mins followed by viral infection and measured at 48 hrs post-infection by luciferase based luminescence method. It is filed as functional, organism-based. Particulars: Human immunodeficiency virus 1, HEK-293T. Put shortly:
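VSV-G-pseudotyped HIV (pNL4-3.luc.R-E-) was made in HEK293T by calcium phosphate transfection, collected at 48 h and diluted to 0.2 ng p24/ml. HEK293T cells in 24-well plates got compound 15 min before 0.5 mL pseudovirus. Cells were lysed 48 h post-infection for luciferase.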

A short description of data set [7]: Selectivity index, ratio of CC50 for human Huh7.5.1 cells to EC50 for DENV infected in human Huh7.5.1 cells. In kind it is toxicity, cell-based. Particulars: read-out: Ratio CC50/EC50. Put shortly:
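SI from two assays. Antiviral: Huh7.5.1 cells infected with DENV II or ZIKV at MOI 0.1; viral RNA measured by qRT-PCR after 3 days; EC50 taken at 50% RNA reduction. Cytotoxicity: cells seeded at 1×10^4/well, given serially diluted compound for 48 h, then WST-1 absorbance (OD450/OD630) read for CC50.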

Data set [8] addresses T1, Ribose-phosphate pyrophosphokinase 1 (Homo sapiens) (UniProt P60891).
T1 sequence (whole entry): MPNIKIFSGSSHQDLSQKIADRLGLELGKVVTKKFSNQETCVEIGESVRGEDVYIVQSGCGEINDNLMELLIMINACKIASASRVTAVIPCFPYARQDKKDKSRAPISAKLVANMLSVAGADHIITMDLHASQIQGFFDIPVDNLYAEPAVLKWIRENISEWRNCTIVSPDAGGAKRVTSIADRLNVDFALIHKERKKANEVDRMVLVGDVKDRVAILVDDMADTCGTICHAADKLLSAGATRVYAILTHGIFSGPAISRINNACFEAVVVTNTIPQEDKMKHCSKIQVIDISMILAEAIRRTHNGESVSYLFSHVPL
The experiment in a line: Binding affinity to PRPS1 (unknown origin).

For data set [9], the system named is Hepatitis C virus. Put plainly: Antiviral activity against GFP-fused HCV JFH-1 harboring K78E/E2-G451R/NS3-M260K/NS5A-T462I mutant infected in human Huh7.5.1 cells assessed as reduction in viral infection at 10 uM preincubated for 2 hrs followed by viral infection and measured after 48 hrs by epifluorescence microscopic analysis relative to control. It is filed as functional, Hepacivirus hominis. Also noted: scale not given: the % may be the effect or the level left. The procedure, abridged: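 Primary screen at 10 μM. Huh7.5.1 cells were pretreated 2 h, then infected with GFP-HCV (MOI 1). GFP intensity was checked by fluorescence microscopy at 48 h. Hits needed over 50% fluorescence decay before dose-response retesting.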

For data set [10], the system named is Hepatitis C virus. Put plainly: Antiviral activity against EGFP-fused HCV JFH-1 harboring K78E/E2-G451R/NS3-M260K/NS5A-T462I mutation infected in human Huh7.5.1 cells assessed as reduction in viral RNA level after 2 days in presence of telaprevir by qRT-PCR analysis. In kind it is functional, organism-based. Particulars: Hepacivirus hominis. Put shortly: (§1)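 Huh7.5.1 cells at 1×10^4/well, grown overnight at 37 °C. HCVcc was mixed with serially diluted compound (top 30 or 6 μM), given alone or with the named drug, and added to the cells. Viral RNA was read by qRT-PCR after 2 days. EC50 is the concentration giving 50% RNA reduction.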

Data set [11] has as its system Zika virus. Put plainly: Antiviral activity against ZIKV infected in human Huh7.5.1 cells assessed as inhibition of viral replication measured after 3 days qRT-PCR analysis. It is filed as functional, organism-based. Particulars: Huh-7.5.1, 72 h. Put shortly: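 Huh7.5.1 cells were infected with DENV II or ZIKV at MOI 0.1 and treated with compound. Viral RNA was quantified by qRT-PCR after 3 days. EC50 is 50% reduction of RNA level.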

Data set [12] concerns Severe fever with thrombocytopenia syndrome virus. Put plainly: Antiviral activity against SFTSV infected in African green monkey Vero cells assessed as reduction in viral titre measured at 4 days post infection. It is filed as functional. Particulars: 96 h.
Data set [13] relates to Hepatitis C virus. The experiment in a line: Antiviral activity against EGFP-fused HCV JFH-1 harboring K78E/E2-G451R/NS3-M260K/NS5A-T462I mutation infected in human Huh7.5.1 cells assessed as reduction in viral RNA level after 2 days in presence of sofosbuvir by qRT-PCR analysis. It is filed as functional, organism-based. Particulars: Hepacivirus hominis. Put shortly:
as §1

Data set [14] concerns Huh7.5.1. The experiment in a line: Cytotoxicity against human Huh7.5.1 cells infected with DENV assessed as decrease in cell viability after 48 hrs by WST1 assay. It is filed as cell-based. The note with it: Huh-7.5.1, 48 h. Put shortly:
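Cells at 1×10^4/well, cultured overnight at 37 °C, were incubated 48 h with serially diluted compound. Viability was read by WST-1 absorbance (OD450/OD630).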

The test system of data set [15] is Hepatitis C virus. The experiment in a line: Antiviral activity against EGFP-fused HCV JFH-1 harboring K78E/E2-G451R/NS3-M260K/NS5A-T462I mutant infected in human Huh7.5.1 cells assessed as reduction in viral RNA level after 2 days by qRT-PCR analysis. In kind it is functional, organism-based. Put shortly: as §1

For the compound `CCN(CC)c1ccc(Oc2ccc(-c3[nH]c4cccc(F)c4c(=O)c3C)cc2F)cc1`, the selectivity ratio is more than 8 in data set [1], more than 625 in data set [2] and more than 357 in data set [7]. Further, the CI in data set [3] was more than 50. Moreover, the EC50 is 240 nM in data set [4]; 13 nM in [6]; 20 nM in [11]; 300 nM in [12]; more than 2500 nM in [14]; 5 to 7 nM in [15] (JFH-1, Huh-7.5.1, 48 h). In [5], the CC50 at 48 h is more than 1250 nM. Also, the result in data set [8] was inactive. For the same compound, the Activity in data set [9] is more than 50%; in [10] it was “Dose-dependent effect”; in data set [13] it was “Dose-dependent effect”; in [15] (Hepacivirus hominis) it was “Dose-dependent effect”.
